The TD50 is the dose at which the toxic effect under study appears in half of the subjects. A low value points to greater toxicity. What is called ED50 is the dose that gives a 50% effect, or the effect in half of the subjects. Read a low ED50 as an effect at a small dose.

Molecules are shown by their SMILES. Where “and” joins values, the source holds several entries; their conditions need not be identical. Identical values can stand only once. Calls of active or inactive are those of the source. No cut-off for these calls is given here. A value given as a limit tells only on which side of the number the result lay.

Data set [1] can be described thus: dose eliciting minimal neurological toxicity in 50% of animals. The class given is organism-based. To be noted: rat, in vivo.
The subject of data set [2] is Rattus norvegicus. The experiment in a line: Anticonvulsant activity was measured in rats through seizures induced by maximal electroshock (MES) tests by oral administration of drug after 1 hour. The class given is functional. The essentials: (§1)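 Rats given a single oral dose of 30 or 50 mg/kg, depending on compound; MES protection scored at 15, 30, 60, 120 and 240 min. Activity graded by fraction of animals protected (0-25%, 25-50%, 50-75%, 75-100%); neurotoxicity monitored at the same time points.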
(In general: The maximal electroshock test induces tonic seizures with an electrical stimulus.)

Data set [3] deals with Rattus norvegicus. Description: Anticonvulsant activity was measured in rats through seizures induced by maximal electroshock (MES) tests by oral administration of drug after 4 hours. Format: functional. Put shortly: as §1
The species named for data set [4] is Mus musculus. The experiment in a line: Current response was measured on 1 uM GABA at 30 uM concentration on 6 isolated mouse cortical neurons. The class given is functional.
Data set [5] has as its system Rattus norvegicus. The experiment in a line: Effective dose required to assure anticonvulsant protection in 50% of rats dosed orally by MES test. The class given is functional. The conditions noted are these: po. Put shortly: (§2)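 Rats dosed orally; ED50 is the dose giving anticonvulsant protection in 50% of animals in the MES or scPtz test. TD50 is the minimal neurotoxic dose in 50% of animals. Time to peak effect was also determined.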

The subject of data set [6] is Mus musculus. Description: Anticonvulsant activity in mice through seizures induced by maximal electroshock (MES) tests after ip administration at a concentration of 100 mg/kg after 30 min; active. The arrangement: dose 100 mg/kg. The class given is functional, organism-based.
The species named for data set [7] is Mus musculus. The experiment in a line: Current response was measured from -60 mV depolarizing voltage steps at 100 uM concentration on 3 N1E-115 neuroblastoma cells. Format: functional. Put shortly: (§3)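 Differentiated N1E-115 cells (3-5 days in 2.5% FCS, 2% DMSO), whole-cell clamped at -70 mV at room temperature. Bath had Cd2+ and TEA to block Ca2+ and K+ channels. Na+ currents evoked by steps from -80 to +60 mV after 90 ms prepulses to -90 or -60 mV, measured 1-2 min into compound exposure; reported as % of control.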

The subject of data set [8] is Rattus norvegicus. Description: Toxicity screening in rats dosed orally with the compound; No toxicity. The conditions noted are these: in vivo, po. Format: organism-based.
For data set [9], the system named is Rattus norvegicus. The experiment in a line: Effective dose required to assure anticonvulsant protection in 50% of rats dosed orally by scPTZ test. Format: functional. To be noted: po. Put shortly:
as §2

For data set [10], the species on record is Mus musculus. The experiment in a line: Current response was measured on 1 uM GABA at 10 uM concentration on 5 isolated mouse cortical neurons. Format: functional.
The species entered for data set [11] is Mus musculus. Description: Current response was measured from -90 mV depolarizing voltage steps at 100 uM concentration on 5 N1E-115 neuroblastoma cells. The class given is functional. Put shortly: as §3
Data set [12] is filed under the species Mus musculus. Description: Current response was measured on 1 uM GABA at 100 uM concentration on 10 isolated mouse cortical neurons. The class given is functional.
The test system of data set [13] is Mus musculus. Description: Neurotoxicity by rotarod test after intraperitoneal administration at a concentration of 300 mg/kg after 30 minutes; Inactive. The arrangement: dose 300 mg/kg. The class given is functional, organism-based. (In general: Falling from the rotarod earlier than controls is read as motor impairment.)
Data set [14] deals with Mus musculus. Description: Neurotoxicity determined by rotarod test after intraperitoneal administration at a concentration of 300 mg/kg after 4 hours; Inactive. Format: functional, organism-based. Also on record: dose 300 mg/kg.
Data set [15] relates to Mus musculus. The experiment in a line: Anticonvulsant activity in mice through seizures induced by maximal electroshock (MES) tests after ip administration at a concentration of 300 mg/kg after 4 hours; Inactive. Format: functional, organism-based. The arrangement: dose 300 mg/kg.
For data set [16], the species on record is Mus musculus. The experiment in a line: Current response was measured on 100 uM kainate at 100 uM concentration on 7 isolated mouse cortical neurons. The class given is functional. The essentials:
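Cultured mouse fetal cortical neurons, whole-cell clamped at -60 mV and 23 °C. Bath had 1 µM glycine, 10 µM picrotoxin, strychnine and tetrodotoxin. Currents evoked by 100 µM kainate pulses with and without 100 µM compound via rapid perfusion; expressed as % of control, mean ± SEM, Student's t-test.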

The test system of data set [17] is Rattus norvegicus. The experiment in a line: Anticonvulsant activity was measured in rats through seizures induced by maximal electroshock (MES) tests by oral administration of drug after 2 hours. The class given is functional. Put shortly:
as §1

The subject of data set [18] is Mus musculus. The experiment in a line: Anticonvulsant activity in mice through seizures induced by sc pentylenetetrazole (intraperitoneal administration at a concentration of 300 mg/kg after 30 min; active. Also on record: dose 300 mg/kg. The class given is functional, organism-based.
The test system of data set [19] is Rattus norvegicus. Description: Anticonvulsant activity was measured in rats through seizures induced by maximal electroshock (MES) tests by oral administration of drug after 30 minutes. Format: functional. Put shortly: as §1
In data set [20] the test system is Rattus norvegicus. The experiment in a line: Anticonvulsant activity was measured in rats through seizures induced by maximal electroshock (MES) tests by oral administration of drug after 15 minutes. Format: functional. The essentials: as §1
In data set [21] the test system is Mus musculus. The experiment in a line: Anticonvulsant activity in mice through seizures induced by subcutaneous pentylenetetrazole (scPTZ) tests after ip administration at a concentration of 300 mg/kg after 4 hours; active. The class given is functional, organism-based. The arrangement: dose 300 mg/kg.

For `Nc1ccc(N2C(=O)c3ccccc3C2=O)c(Cl)c1`, the TD50 in data set [1] is above 500 mg/kg. The Activity in animals came out at 100% in the data set with Rattus norvegicus [2]; 100% in the data set with Rattus norvegicus [3]; 100% in the data set with Rattus norvegicus [17]; 100% in the data set on Rattus norvegicus [19]; 75% with Rattus norvegicus [20]. Further, the Response was 142% in the data set listed under Mus musculus [4]; 49% in the data set listed under Mus musculus [7]; 174% and 99% in the data set listed under Mus musculus [10]; 62% in the data set filed under Mus musculus [11]; 118% in the data set filed under Mus musculus [12]; 74% in the data set listed under Mus musculus [16]. The median effective dose (ED50) with Rattus norvegicus [5] was 5.7 mg/kg; with Rattus norvegicus [9], above 250 mg/kg. Moreover, the result with Mus musculus [6], in the data set on Mus musculus [18] and in the data set with Mus musculus [21] was Active. The Toxicity entry with Rattus norvegicus [8] is “No toxicity”. For the same compound, the result in the data set on Mus musculus [13], in the data set on Mus musculus [14] and with Mus musculus [15] was inactive.

The record behind these values is ChEMBL document CHEMBL1132994, “Synthesis and anticonvulsant and neurotoxic properties of substituted N-phenyl derivatives of the phthalimide pharmacophore” (J Med Chem, 2000).
